Data reported in publication PMC8968902 (Haematologica, 2021).

Tests used:
[1] = reported half-lives; cited from earlier work
TNFa [2] = conditions: BTKi-naïve patients; cited from earlier work
CCL4 [3] = conditions: BTKi-naïve patients; cited from earlier work
CCL3 [4] = conditions: BTKi-naïve patients; cited from earlier work
CCL3 [5] = assay: Serum cytokine levels by ELISA in CLL patients; assay type: in vivo, human; conditions: after one cycle, 246, 328 and 410 mg dose levels
BTK WT = BTK WT (Homo sapiens, UniProt Q06187); assay: In vitro cellular assay, BTK residence time, BTK WT; assay type: cell-based; conditions: read-out: BTK residence time
[6] = Pharmacokinetics in patients; assay type: in vivo, human; conditions: 38 patients, 20.5-410 mg BID
Method in brief: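 Phase Ib, patients with relapsed/refractory CLL or other B-cell malignancies; test compound given orally as capsules twice daily at seven escalating dose levels, 20.5 mg/dose up to 410 mg BID. Pharmacokinetic data from 38 patients across the ~12 hour dosing interval; trough concentrations taken on cycle 1 day 8.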

Protein binding = assay type: in vitro ADME
TNFa [7] = assay: Serum cytokine levels by ELISA in CLL patients; assay type: in vivo, human; conditions: after one cycle, 246, 328 and 410 mg dose levels
CCL4 [8] = assay: Serum cytokine levels by ELISA in CLL patients; assay type: in vivo, human; conditions: after one cycle, 246, 328 and 410 mg dose levels
[9] = Phase Ib dose-escalation study: safety and tolerability in patients; assay type: in vivo, human
[10] = tested on: relapsed/refractory CLL or other B-cell malignancies; assay: Phase Ib dose-escalation study: clinical activity; assay type: in vivo, human

Chain of BTK WT (Q06187 whole entry): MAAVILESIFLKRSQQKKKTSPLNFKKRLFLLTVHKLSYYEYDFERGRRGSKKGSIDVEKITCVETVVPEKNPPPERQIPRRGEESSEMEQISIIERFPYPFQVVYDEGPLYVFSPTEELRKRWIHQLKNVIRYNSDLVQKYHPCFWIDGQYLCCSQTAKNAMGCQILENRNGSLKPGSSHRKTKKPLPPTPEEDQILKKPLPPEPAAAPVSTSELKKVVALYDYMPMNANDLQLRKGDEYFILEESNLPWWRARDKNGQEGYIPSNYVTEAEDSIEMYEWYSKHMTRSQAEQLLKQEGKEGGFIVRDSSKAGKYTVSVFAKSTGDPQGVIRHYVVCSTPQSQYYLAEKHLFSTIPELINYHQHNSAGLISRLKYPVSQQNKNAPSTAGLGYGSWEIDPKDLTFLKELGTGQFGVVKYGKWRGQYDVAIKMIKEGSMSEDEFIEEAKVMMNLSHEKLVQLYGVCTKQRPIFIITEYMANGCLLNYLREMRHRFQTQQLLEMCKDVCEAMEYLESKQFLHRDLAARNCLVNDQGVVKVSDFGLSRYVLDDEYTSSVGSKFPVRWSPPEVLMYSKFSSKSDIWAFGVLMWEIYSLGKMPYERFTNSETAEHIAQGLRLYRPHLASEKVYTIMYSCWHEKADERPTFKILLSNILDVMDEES

## O=C(c1ccc(Oc2ccccc2)cc1Cl)c1c[nH]c2ncnc(N[C@@H]3CC[C@@H](CO)OC3)c12 [ARQ 531]
[1]
  Half-life: ~55 h

## C=CC(=O)N1CCC[C@@H](n2nc(-c3ccc(Oc4ccccc4)cc3)c3c(N)ncnc32)C1 [Ibrutinib, ibrutinib]
TNFa [2]
  Median decrease in TNFa: ≥ 80%
CCL4 [3]
  Median decrease in CCL4: ≥ 80%
CCL3 [4]
  Median decrease in CCL3: ≥ 80%

## COc1ccc(F)cc1C(=O)NCc1ccc(-c2nn([C@@H](C)C(F)(F)F)c(N)c2C(N)=O)cc1 [Pirtobrutinib, pirtobrutinib]
[1]
  Half-life: approximately 20 hours

## NC(=O)[C@H]1CCN(c2ncnc(N)c2F)C[C@@H]1N1CCC[C@@H](Nc2cc(Cl)cc(C(F)(F)F)c2)C1=O [Vecabrutinib, vecabrutinib]
CCL3 [5]
  Mean reduction in serum CCL3: 34-62%
BTK WT
  residence time: 15 min
[6]
  Dose proportionality of exposure and median steady-state Ctrough: approximately dose-proportional
Protein binding
  Protein bound: 98.7%
TNFa [7]
  Mean reduction in serum TNFa: 24-57%
CCL4 [8]
  Mean reduction in serum CCL4: 33-59%
[9]; 328 and 410 mg BID
  Grade ≥3 AE at the two highest dose levels: no grade ≥3 AE observed
[9]; all patients
  AE considered treatment-related by the investigator: anemia: 10%
  AE considered treatment-related by the investigator: fatigue: 10%
  Grade ≥3 AE: anemia: 23%
  Grade ≥3 AE: thrombocytopenia: 10%
  Patients with one or more serious AE (SAE): seven
  Treatment-emergent AE: anemia: 31%
  Treatment-emergent AE: dyspnea: 21%
  Treatment-emergent AE: fatigue: 21%
  Treatment-emergent AE: headache: 21%
  Treatment-emergent AE: nausea: 21%
[9]; doses 20.5-410 mg BID
  Maximum-tolerated dose: not reached
[9]; human, in vivo
  Cardiac events or clinically significant electrocardiogram findings: no cardiac events or clinically significant electrocardiogram findings
  Dose-dependent toxicity: No obvious pattern of dose-dependent toxicity
  SAE related to study treatment per the investigator: No SAE were considered related to study treatment
  SAE: hematuria: 1 patient
  SAE: intestinal perforation: 1 patient
  SAE: lymphocytosis: 1 patient
[9]; oral capsules, highest dose studied
  Dose up to which well-tolerated: 410 mg BID
[10]; 11 CLL, 1 MCL, 1 marginal zone lymphoma
  Best response of stable disease (SD), patients: 13 patients
[10]; of 14 patients with PR or SD
  Patients with PR or SD who received vecabrutinib for ≥6 months: Eight
[10]; patients with PR or SD
  Median time on study treatment: 28.5 weeks
